The values below come from the RNAGym collection of RNA variant scans (doi:10.1126/science.aae0568).

B1: tRNA (parent)
chain: GUUCCGUUGGCGUAAUGGUAACGCGUCUCCCUCCUAAGGAGAAGACUGCGGGUUCGAGUCCCGUACGGAACG

Fewer inactive variants are shown than the library holds.

In this data set the parent is B1. Briefly: yeast fitness relative to wild type (ratio to wild type); higher = fitter; tRNA-Arg(CCU), competitive growth, 37 C, YPD. The method, boiled down:
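Start and end populations of a pooled competition were compared by 100-nucleotide paired-end sequencing of gene amplicons. The Saccharomyces cerevisiae strains carried tRNA-Arg(CCU) gene variants at the native genomic locus, synthesised with a 3% per-site mutation rate at 69 sites, and competed in YPD at 37°C for 24 hours in six parallel replicates. Darwinian fitness relative to wild type was based on the change in genotype frequencies. Genotypes required ≥ 100 starting reads, and estimates < 0.5 were set to 0.5.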
With GUUCCGUUGGCGUAAUGGUAUUGCGUCUCCCACCUAAGAAGAAGACUGCGAGUUCGAGUCCCGUUCGGAACG, the yeast fitness was not above 0.5.

On to GUUCCGUUGGCGUAAUGGUAUCGCGUCUCGCUCCUAAGGAGAAGACUGCGGGUUCGAGUCUCGUACGGAACG, for which the yeast fitness was not above 0.5.

As to GUUCCGUUGGCGUAAUGGUAUUGCAUCUCCCUCCUAAGGAGAAGACUGCGGGUUCGCGUCCCGUACGUCACG, the yeast fitness turned out to be 0.599.

Turning to GUUCCGUUGGCGUAAUGGUAUCGUGUAUCCCUCCUACGGUGAAGACUGCGGGUUCGAGUCCCGUACCGAACG, the yeast fitness came to 0.54.

With GUUCCGUUGGCGUAAUGGUAUCGUGUAUCCCUCCUACGGUGAAGACUGCGGGUUCGAGUCCCGUACGGAACG, the yeast fitness was not above 0.5.

GUUCCGUUGGCGUAAUGGUAUCGCGUCUCUCACCUAAGGAGAAGACUGCGGGUUCGAGUCCCCUACGGAACG: the yeast fitness is not above 0.5.

Turning to GUUCCGUUGGCGUAAUGGUAUCGCGUGUCCCUCCUAAGGGGAAGACUGCGGGUUCGAGUCCCGUACGGAACG, the yeast fitness was not above 0.5.

For GUUCCGUUGGCGUAAUGGUAUCGCGUGUCCCUGCUAAGGAGAAGACUGCGGGUUCGAGUGCCGUACGGAACG, the yeast fitness is 0.52.

As to GUUCCGUUGGCGUAAUGGUAUCGCGUCUGCGUCCUAAGGAGAUGACUGCGGGUUCGAACCCCGUACGGAACG, the yeast fitness is not above 0.5.

Take GUUCCGUUGGCGUAAUGGUAUCGUGUAUCCCUCCUACGGUGAAGACUGGGGGUUCGAGUCCCGUACGGAACG: the yeast fitness is not above 0.5.

Turning to GUUCCGUUGGCGUAAUGGUAUCGAGUCUCCCUCCUAUGGAGAAGACUCCGGGUUCGAGUCCCGUACGGAACG, the yeast fitness was found to be 0.534.

Take GUUCCGUUGGCGUAAUGGUAUCGUGUCUCCCUCCUAAGGAGAAGACUGCGGGUUCAAGUCCCGUACGGAACG: the yeast fitness was 0.635.

Regarding GUUCCGUUGGCGUAAUGGUAUCGAGUCUCCCUCCUAAGGAGAAGACUGCGGGUUCGAGUCCCGUACGGGACG, the yeast fitness was not above 0.5.

For the variant GUUCCGUUGGCGUAAUGGUAUCGAGUCUCCCUCCUAAGGAGAAGACUGCGGGUUCGAGUCCCGUACGGCACG, the yeast fitness is not above 0.5.

As for GUUCCGUUGGCGUAAUGGUAUCGCGUCUGCGUCCUAAGGAGAUGACUGCGGGUUCGAGUCCCGUACGGAACG, the yeast fitness was 0.574.

As to GUUCCGUUGGCGUAAUGGUAUCGCGUGUCCCUCCUAAGGAGAUGACUGCGGGUUCGAGUCCCGUACGGAACG, the yeast fitness was not above 0.5.

Regarding GUUCCGUUGGCGUAAUGGUAUCGCGUCUCGCUCCUAAGGAAACGACUGCGGGUUAGAGUCCCGUACGGAACG, the yeast fitness is not above 0.5.

As for GUUCCGUUGGCGUAAUGGUAUUGCGUCUCCCUCCUAAGGAGACGACUGAGGGUUCGAGUCCCGUACGGAACG, the yeast fitness amounted to 0.595.

Consider GUUCCGUUGGCGUAAUGGUAUCGAGUCUCCCUCCUAAGGAGAAGUCUGCGGGUUCGAGUCCAGUACGGCACG, for which the yeast fitness is not above 0.5.

Consider GUUCCGUUGGCGUAAUGGUAUCGUGUCUCCCUCCUAAGGAGAAGACUGCGGGUUCGAGUCCCGUAUGGAACG, for which the yeast fitness is not above 0.5.

For GUUCCGUUGGCGUAAUGGUAUCGCGUAUCCCUCCUAAGGAGAAGACUGCGGGUUCGAGUCCCGUACGGAACG, the yeast fitness stood at 0.583.

Consider GUUCCGUUGGCGUAAUGGUAUCGCGUCUCGCUCCUAAGGAGAAGACUGCGGGUUCGAGUCCCGUACGGAACG, for which the yeast fitness stood at 0.54.

In the case of GUUCCGUUGGCGUAAUGGUAUCGCGUCUCCAUCCUAAGCAGAAGACUGCGGGUUCGAGUCACGUACGGAACG, the yeast fitness came out at 0.579.

GUUCCGUUGGCGUAAUGGUAUCGCGUCUGCCUCCGAAGGACAAGACUGCGGGUUCGAGUCCCGUACGGAACG: the yeast fitness was not above 0.5.

GUUCCGUUGGCGUAAUGGUAUCGCGUCUCUCACCUAAGGAGAAGACUGCGGGUUCGAGUCCCGUACGGAACG: the yeast fitness is not above 0.5.

Regarding GUUCCGUUGGCGUAAUGGUAUCGCGUCUCCUUCCUAAGGAGAAGACUGCGGAUUCGAGUCCCGUACGGGACG, the yeast fitness was 0.706.

Turning to GUUCCGUUGGCGUAAUGGUAUCGCGUCUUCCUCCUAUGGAGAAGACUGCGGGUUCGAGUCCCGUAUGGAACG, the yeast fitness is not above 0.5.

As for GUUCCGUUGGCGUAAUGGUAUCGCGUCUCACUCCUAAGGAGAAGACUGCGGGUUCGAGUCCCGUACGGUACG, the yeast fitness amounted to 0.815.

As for GUUCCGUUGGCGUAAUGGUAUCGCGUGUCCAUCCUAAGGAGAAGAAUGCGGGUUCCAGUCCCGUACGGAACG, the yeast fitness is not above 0.5.

In the case of GUUCCGUUGGCGUAAUGGUAUCGCGUGUCCCUCCUAAGGAGAAGACUGCGGGUUCGAGUCUCGUACGGAACG, the yeast fitness is not above 0.5.

Regarding GUUCCGUUGGCGUAAUGGUAUCGCGUCUUCCUCCUAAGGAGAAGACUGCGGGUUCGAGUCCCGUACGGGACG, the yeast fitness is not above 0.5.

Turning to GUUCCGUUGGCGUAAUGGUAUCGCGUCUCCAUCCUAAGCAGAAGACUGCGGGUUCGAGUCCGGUACGAAACG, the yeast fitness was not above 0.5.

As for GUUCCGUUGGCGUAAUGGUAUCGAGUCUCCCUCCUAAGGAGAAGUCUGCGGGUUCGAGUCCUGUACGGAACG, the yeast fitness was not above 0.5.

Take GUUCCGUUGGCGUAAUGGUAUCGUGUAUCCCUCCCACGGUGAAGACUGCGGGUUCGAGUCCCGUACCGAACG: the yeast fitness was not above 0.5.

GUUCCGUUGGCGUAAUGGUAUUGCGUCUCCCUCCUAAGAAGAAGAUUGCGGGUUCGAGUCCUGUACGGAACG: the yeast fitness was not above 0.5.

For the variant GUUCCGUUGGCGUAAUGGUAUCGCGUUUCCCUCCUAAGGAGAAGACUGCGGGCUCGAGUCCCGUACGGAACG, the yeast fitness was not above 0.5.

Consider GUUCCGUUGGCGUAAUGGUAUCGCGUGUCCCUCCUAAGGAGAAGCCUGCGGGUUCGAGUCCCGUACGGAACG, for which the yeast fitness was not above 0.5.

In the case of GUUCCGUUGGCGUAAUGGUAUCGCGUCUCGCUCCUAAGGAGAAGACUGCGGGUUCGAGUCCCGUACGGAUCG, the yeast fitness stood at 0.677.
